Bioassay records from PubChem BioAssay.
Rtt109 HAT inh: C. albicans Rtt109 histone acetyltransferase inhibition; Q5AAJ8; actives 0.16% (n = 330,000); purified Rtt109/Vps75, ThioGlo CoA-SH fluorescence, 4 h; inhibition, % at 34.9 µM;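 active = inhibition of at least 50% in every replicate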
Target sequence (Q5AAJ8 whole entry, looked up): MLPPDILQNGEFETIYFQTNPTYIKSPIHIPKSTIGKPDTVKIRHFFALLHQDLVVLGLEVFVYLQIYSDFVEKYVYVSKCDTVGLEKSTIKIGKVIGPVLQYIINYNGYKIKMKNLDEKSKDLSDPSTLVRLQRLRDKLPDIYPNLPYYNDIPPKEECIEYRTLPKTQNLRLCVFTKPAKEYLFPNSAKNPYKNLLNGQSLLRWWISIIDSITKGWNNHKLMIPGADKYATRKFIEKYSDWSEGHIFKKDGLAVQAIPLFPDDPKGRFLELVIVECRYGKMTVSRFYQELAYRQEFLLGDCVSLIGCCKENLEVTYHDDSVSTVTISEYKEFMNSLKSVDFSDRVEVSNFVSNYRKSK
PglD inh: PglD (C. jejuni) enzyme inhibition; actives 0.098% (n = 360,000); purified PglD enzyme, DTNB colorimetric CoA detection; AID 602405; inhibition, % at 12.5 µM; in the data active = inhibition above about 16%, passing the limit was not always enough
CSC inhib: blocks cancer stem cells; actives 1.1% (n = 300,000); AID 2717; inhibition, % at 7.5 µM; cancer stem cell-like cells viability, luminescence; in the data active = inhibition above about 75%; tested in HMLE shEcad cells
PfHsp90 set2: inhibits growth of yeast expressing Plasmodium falciparum Hsp90; S. cerevisiae expressing PfHsp90, BacTiter-Glo ATP, 48 h; yeast lacking PDR1 and PDR3 efflux regulators; inhibition, % at 9.4 µM; actives 0.32% (n = 310,000);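 active = every replicate shows inhibition above about 80%, whatever the replicate mean, limit read from the data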;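 note: 0% = DMSO neutral controls and 100% = 20 µM radicicol positive controls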
SKKanGAS inh: SKKanGAS growth inhibition; S. pyogenes SKKanGAS, kanamycin growth, BacTiter-Glo, 6 h; inhibition, % at 7.5 µM; actives 1.3% (n = 300,000);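 active = mean replicate score, as percent of positive control median, at least 50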;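 note: strain carries kanamycin resistance gene driven by streptokinase promoter and grows in 40 µg/ml kanamycin; loss of luminescence reflects streptokinase promoter inhibition or plain growth inhibition; 0% = median of DMSO wells and 100% = positive control at its reference dose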
FN deposition inh: fibronectin deposition inhibition | AH1F fibroblasts, Alexa488-fibronectin deposition fluorescence, overnight | inhibition, % at 12.6 µM | actives 0.086% (n = 350,000) | AID 743247;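 active = mean inhibition across replicates of 30% or more, regardless of how many single replicates reach that level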;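 note: positive control wells lacked labelled fibronectin entirely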
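Assay system: AH1F fibroblasts assembling fluorescent fibronectin matrix; Amount: 10000 AH1F cells per well; Buffer or medium: DMEM, 2% serum; Probe or stimulus: Alexa488-fibronectin, 24 nM final in well; Doses: single compound dose, delivered by pin transfer; Incubation: 1 h adhesion, overnight exposure; Measured by: fluorescence 485/525 nm; Read-out: fibronectin deposition inhibition.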
Starred values were filed as active, the others as inactive. An excerpt weighted towards active compounds, which were near 1.7% of everything screened.

What do the screens show for `O=C(NC(=S)Nc1ccccc1N1CCCC1)c1ccccc1Br`?
Rtt109 HAT inh: 13; PglD inh: -5; CSC inhib: 3; PfHsp90 set2: -6; SKKanGAS inh: 81*; FN deposition inh: -11

Results for O=C(CCC(=O)Nc1cc(C(F)(F)F)ccc1Cl)N/N=C\c1cc([N+](=O)[O-])ccc1O ?
Rtt109 HAT inh: -12; PglD inh: -5; CSC inhib: 16; PfHsp90 set2: -22; SKKanGAS inh: 103*; FN deposition inh: 14

What do the screens show for `COc1ccc(C(=O)C(CN2CCOCC2)c2ccccc2)cc1` (stereo not drawn)?
Rtt109 HAT inh: -4; PglD inh: 2; CSC inhib: 50; PfHsp90 set2: 11; SKKanGAS inh: 10

What do the screens show for `CCc1ccc(/C=C2/SC(=S)N(CCCC(=O)Nc3ccccc3C(=O)O)C2=O)cc1`?
Rtt109 HAT inh: 32; PglD inh: -4; CSC inhib: 8; PfHsp90 set2: -16; SKKanGAS inh: 52*

What do the screens show for `O=C(NNC(=S)Nc1cccc(C(F)(F)F)c1)c1ccc(Cl)cc1Cl`?
Rtt109 HAT inh: 3; CSC inhib: 45; PfHsp90 set2: -32; SKKanGAS inh: 67*; FN deposition inh: -3

What do the screens show for `CC(C)NC(=O)N(C)C[C@@H]1Oc2ccc(NC(=O)Nc3cccc4ccccc34)cc2C(=O)N([C@@H](C)CO)C[C@H]1C`?
PglD inh: 3

Results for Cc1cccc(Nc2nc(-c3ccc(F)c(C)c3)cs2)n1 ?
PglD inh: 3; CSC inhib: 43; PfHsp90 set2: -22; SKKanGAS inh: 72*; FN deposition inh: -7

How did COc1ccc(NS(=O)(=O)c2cccc(C(=O)N/N=C(\C)c3ccncc3)c2)cc1 do in these assays?
Rtt109 HAT inh: 6; CSC inhib: -7; PfHsp90 set2: 16; SKKanGAS inh: -7; FN deposition inh: 0

Results for CCCCn1cnc2c(c(-c3ccccc3)c(-c3ccccc3)n2Cc2ccco2)c1=N ?
PglD inh: 3; CSC inhib: 87*; SKKanGAS inh: 1; FN deposition inh: 39*

What do the screens show for `O=[N+]([O-])c1cc(S(=O)(=O)N2CCCCCC2)ccc1F`?
Rtt109 HAT inh: 4; CSC inhib: 102*; PfHsp90 set2: 14; FN deposition inh: -6

Results for COc1ccc(CN(C)S(=O)(=O)c2nnc(NC(=O)c3cccc(F)c3)s2)cc1OC ?
Rtt109 HAT inh: 2; PglD inh: 3; CSC inhib: 18; PfHsp90 set2: 1; SKKanGAS inh: 60*; FN deposition inh: 6

Results for COc1cccc(-c2nnc(NC(=O)c3ccccc3Br)o2)c1 ?
Rtt109 HAT inh: -1; PglD inh: 1; CSC inhib: 17; PfHsp90 set2: -15; SKKanGAS inh: 38; FN deposition inh: -3

How did Cc1noc(C)c1S(=O)(=O)N(C)C[C@H]1OCc2ccccc2-c2c(n(C)c3ccccc23)C(=O)N([C@@H](C)CO)C[C@H]1C do in these assays?
PglD inh: 0; FN deposition inh: 25

What do the screens show for `C[C@@H]1CN([C@@H](C)CO)S(=O)(=O)c2ccc(C#CC3CC3)cc2O[C@H]1CN(C)C(=O)c1ccccc1`?
PglD inh: -1; FN deposition inh: -3

Results for COc1cccc(OC)c1C(=O)NC(=S)NNC(=O)[C@H]1C[C@@H]1c1ccccc1 ?
Rtt109 HAT inh: 1; PglD inh: -5; PfHsp90 set2: 18; SKKanGAS inh: 79*; FN deposition inh: -5

How did O=C(NNc1ccccc1Br)C(O)(c1cccc(C(F)(F)F)c1)c1cccc(C(F)(F)F)c1 do in these assays?
Rtt109 HAT inh: -13; CSC inhib: 12; PfHsp90 set2: 27; SKKanGAS inh: 101*; FN deposition inh: -11

How did Cc1cc(C)n(-c2nc(NCCCO)c3c4c(sc3n2)CCCC4)n1 do in these assays?
Rtt109 HAT inh: -4; PglD inh: 3; CSC inhib: 20; SKKanGAS inh: 55*

Results for COc1ccccc1NC(=O)Nc1ccc(-n2ccc(C(F)(F)F)n2)cc1 ?
Rtt109 HAT inh: -5; PglD inh: -1; CSC inhib: 83*; PfHsp90 set2: 10; SKKanGAS inh: 3; FN deposition inh: 6

How did COc1cccc(C(=O)NC(=S)Nc2ccccc2N2CCCC2)c1 do in these assays?
Rtt109 HAT inh: 3; CSC inhib: -5; PfHsp90 set2: -26; SKKanGAS inh: -11; FN deposition inh: -3

How did Cc1ccc(-c2cc(-c3ccc(Cl)cc3)c(C#N)c(N)n2)o1 do in these assays?
Rtt109 HAT inh: 0; PglD inh: -1; CSC inhib: 5; PfHsp90 set2: -30; SKKanGAS inh: 16; FN deposition inh: -13

How did O=C(N[C@H]1C=C[C@H](CC(=O)N2CCOCC2)O[C@@H]1CO)c1cccc(F)c1 do in these assays?
PglD inh: -1; FN deposition inh: 8

How did COc1ccc(Nc2nc(-c3c[nH]c4ccccc34)cs2)cc1 do in these assays?
Rtt109 HAT inh: 3; CSC inhib: 27; PfHsp90 set2: 9; SKKanGAS inh: 34; FN deposition inh: 1

Results for O=C(NN=Cc1cc(Cl)ccc1[N+](=O)[O-])c1cccc2ccccc12 ?
Rtt109 HAT inh: 1; PfHsp90 set2: -8; FN deposition inh: 1

How did Nc1nc(Nc2ccccc2)nc(NCc2ccco2)c1[N+](=O)[O-] do in these assays?
Rtt109 HAT inh: 11; PglD inh: 1; CSC inhib: 28; PfHsp90 set2: -31; SKKanGAS inh: -3; FN deposition inh: 15

How did CN1C(=O)c2cc(NC(=O)Cc3ccccc3)ccc2OC[C@H]2O[C@H](CC(=O)NCC3CC3)CC[C@H]21 do in these assays?
PglD inh: 3; FN deposition inh: 1

Results for N#Cc1c(NC(=O)c2ccccc2Cl)n(Cc2ccccc2)c2nc3ccccc3nc12 ?
Rtt109 HAT inh: 1; CSC inhib: 112*; PfHsp90 set2: 11; FN deposition inh: -3

Results for CCC(C)(C)n1nnnc1C(c1cccnc1)N1CCC(Cc2ccccc2)CC1 (stereo not drawn) ?
Rtt109 HAT inh: 1; CSC inhib: 8; PfHsp90 set2: 83*; SKKanGAS inh: 2; FN deposition inh: -5

What do the screens show for `COC(=O)c1ccc(/C=C/c2c(-c3ccsc3)oc3ccc(N4CCOCC4)cc23)cc1`?
Rtt109 HAT inh: -5; PglD inh: 0; CSC inhib: 109*; PfHsp90 set2: -3; SKKanGAS inh: 28; FN deposition inh: 11

What do the screens show for `Cn1c(=O)c(C(=O)NCCO)c(O)c2ccccc21`?
Rtt109 HAT inh: 1; PglD inh: 3; CSC inhib: -5; PfHsp90 set2: 26; SKKanGAS inh: -3; FN deposition inh: 10
